Assay results taken from PubChem BioAssay.
The source made the active and inactive calls.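 How the source made its calls, unless noted: active means viability at or below 30% in both replicate assays; inconclusive means viability at or below 30% in just one of the two assays; inactive means the rest.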

Columns and labels:
[1] = Her2 expression decrease, cell viability multiplex – SKBR3 breast tumor cells, AlphaScreen, ATP viability, primary screen (AID 461;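 active means Her2 level under about 52% in both replicate screens, with viability over 70% of control, limit read from the data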;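 on Her2 level: lower value means less Her2 protein in the cells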;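 on viability: percent of carrier control wells set as 100% viability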); conditions: SKBR3 Her2 protein level, 18-24 h, measured here: SKBR3 viability, ATP luminescence, at 10 µM
[2] = target: Receptor tyrosine-protein kinase erbB-2 (Homo sapiens) (UniProt P04626); assay: as above; conditions: 18-24 h, at 10 µM, stronger effect = lower value
[3] = reduced viability of SK-BR-3 breast cancer cells – cell-based, 24 h, human, pilot screen (AID 572;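 active means viability at or below 10% of carrier control in both of two separate runs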;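 further: compound exposure lasted between 18 and 24 h rather than exactly 24 h; 100% = carrier-treated control wells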); conditions: SK-BR-3 viability, CellTiter-Glo luminescence, at 10 µM, stronger effect = lower value
[4] = HUVEC growth inhibition – cell-based, human, primary screen (AID 575); conditions: HUVEC proliferation, CellTiter-Glo luminescence, 72 h; at 10 µM; stronger effect = lower value;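 further: 100% = median of untreated cell wells with 0.1% DMSO on each plate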
Outline: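 system = HUVEC primary cells | amount = 1250 cells/well | buffer or medium = supplemented EBM, 2% fetal bovine serum | dosing = single-point 10 µM, DMSO 0.1% final | times = 72 h compound incubation | detection = CTG luminescence | read-out = % viability relative to median vehicle-well signal on each plate | control set = vehicle and MePR control wells | format = collagen-coated 384-well format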

[5] = H69AR cell proliferation blockers – human, duplicate replicates, primary screen (AID 580;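 active means viability at or under a set limit in both replicates, limit being median viability minus 3 SD, cut at about 48% in these data, passing the limit was not always enough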;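 further: 100% = mean luminescence of untreated wells and 0% = no signal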); conditions: H69AR lung tumor cells viability, ATP luminescence, 72 h; at 10 µM; stronger effect = lower value
[6] = MRP1 drug-resistance reversers in H69AR cells – cell-based, doxorubicin co-treatment, pilot screen (AID 601;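 active means viability loss from added drug above about 55%, and viability with drug at most 40%, in both replicates, limit read from the data, passing the limit was not always enough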); conditions: CellTiter-Glo, 72 h, at 10 µM; for differential viability (reversal): stronger effect = higher value
[7] = yeast transport mutant growth inhibition pilot in 384-well plates, post-Golgi transport modulator project (AID 636; in the data active means inhibition above about 31%); conditions: absorbance 615 nm, about 18 h, stronger effect = higher value
[8] = growth suppression of yeast trafficking mutant, preliminary HTS, modulators of trafficking downstream of Golgi apparatus project, 1536-format plate, OD 615 nm (AID 637; in the data active means inhibition above about 30%); conditions: yeast transport mutant growth, absorbance 615 nm, 18 h; stronger effect = higher value
[9] = H69AR cells + 2 uM doxorubicin, measured here: viability with 2 uM doxorubicin, stronger effect = lower value
[10] = H69AR cells, compound alone cytotoxicity

Chain of Receptor tyrosine-protein kinase erbB-2 (Homo sapiens) (P04626 whole entry, looked up): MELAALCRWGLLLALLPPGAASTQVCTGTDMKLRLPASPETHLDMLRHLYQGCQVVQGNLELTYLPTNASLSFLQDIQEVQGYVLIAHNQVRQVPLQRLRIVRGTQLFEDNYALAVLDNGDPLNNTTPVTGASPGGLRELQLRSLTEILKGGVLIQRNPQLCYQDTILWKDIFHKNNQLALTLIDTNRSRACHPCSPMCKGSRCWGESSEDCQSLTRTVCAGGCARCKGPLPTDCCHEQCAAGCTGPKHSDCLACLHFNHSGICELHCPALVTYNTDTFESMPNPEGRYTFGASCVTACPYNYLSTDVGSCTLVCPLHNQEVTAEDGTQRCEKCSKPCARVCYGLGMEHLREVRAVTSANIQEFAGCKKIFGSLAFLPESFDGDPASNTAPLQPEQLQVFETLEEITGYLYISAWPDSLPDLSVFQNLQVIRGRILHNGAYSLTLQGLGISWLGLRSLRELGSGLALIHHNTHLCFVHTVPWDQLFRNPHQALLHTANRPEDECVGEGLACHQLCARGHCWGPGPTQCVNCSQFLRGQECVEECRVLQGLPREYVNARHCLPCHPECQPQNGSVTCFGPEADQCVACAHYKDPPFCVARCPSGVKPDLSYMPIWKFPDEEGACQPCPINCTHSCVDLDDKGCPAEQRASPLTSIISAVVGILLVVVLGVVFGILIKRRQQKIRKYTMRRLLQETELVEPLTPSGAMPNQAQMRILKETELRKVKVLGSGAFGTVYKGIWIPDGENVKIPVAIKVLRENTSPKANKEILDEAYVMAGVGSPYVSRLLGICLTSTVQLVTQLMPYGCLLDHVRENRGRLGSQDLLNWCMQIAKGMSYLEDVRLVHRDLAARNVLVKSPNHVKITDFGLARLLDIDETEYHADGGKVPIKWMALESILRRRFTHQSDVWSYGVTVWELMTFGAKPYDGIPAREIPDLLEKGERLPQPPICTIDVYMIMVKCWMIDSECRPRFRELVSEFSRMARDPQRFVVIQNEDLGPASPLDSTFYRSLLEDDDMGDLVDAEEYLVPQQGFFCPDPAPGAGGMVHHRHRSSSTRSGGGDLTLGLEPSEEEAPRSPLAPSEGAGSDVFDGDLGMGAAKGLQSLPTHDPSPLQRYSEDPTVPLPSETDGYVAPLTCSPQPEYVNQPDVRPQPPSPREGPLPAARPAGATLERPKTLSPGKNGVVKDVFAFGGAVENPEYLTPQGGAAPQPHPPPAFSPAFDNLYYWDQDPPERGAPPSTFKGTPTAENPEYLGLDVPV

SMILES | viability [1] | Her2 level [2] | viability [3] | viability [4] | viability [5] | differential viability (reversal) ([6]; H69AR cells + 2 uM doxorubicin) | viability [6, 9] | viability [6, 10] | inhibition [7] | inhibition [8]
CN(CC(O)COCc1cccs1)C1CCCCC1 (stereo not given) | 93.5% | 90% (inactive) | 93.5% (inactive) | 93.2% (inactive) | 106% (inactive) | 10.9% (inactive) | 95.4% | 106% | -3.47% (inactive) | 5.57% (inactive)
COCCCNC(=O)CSc1nc2ccc(N3CCOCC3)cc2c(=O)n1CCc1ccccc1 | 104% | 87% (inactive) | 104% (inactive) | 70.3% (inactive) | 94.9% (inactive) | -5.04% (inactive) | 99.9% | 94.9% | -2.73% (inactive) | -0.48% (inactive)
Cc1cc(Cl)ccc1NC(=O)CSc1nnc(Cc2cccs2)n1Cc1ccco1 | 77.5% | 95.5% (inactive) | 77.5% (inactive) | 68.3% (inactive) | 77.2% (inactive) | -8.29% (inactive) | 85.5% | 77.2% | -3.92% (inactive) | 1.97% (inactive)
Cc1nc(-c2cccc(-c3noc(C)n3)c2)no1 | 87.5% | 99% (inactive) | 87.5% (inactive) | 86.1% (inactive) | 102% (inactive) | 5.99% (inactive) | 95.8% | 102% | -5.54% (inactive) | -1.48% (inactive)
CCn1ncc(C2=NOC(C(=O)NCc3ccc(Cl)cc3)C2)c1C (stereo not given) | 83.5% | 69.5% (inactive) | 83.5% (inactive) | 38.7% (inactive) | 24.4% (active) | -29.8% (inactive) | 54.2% | 24.4% | -2.89% (inactive) | -0.32% (inactive)
CCOc1cc2[nH]c(=S)n(CC3CCCO3)c(=O)c2cc1OCC (stereo not given) | 105% | 103% (inactive) | 105% (inactive) | 88.3% (inactive) | 87.8% (inactive) | 7.12% (inactive) | 80.7% | 87.8% | -4.46% (inactive) | -3.77% (inactive)
COc1ccc2c(=O)c3c(=O)n(Cc4ccco4)c(-c4cc(OC)c(OC)c(OC)c4)nc3oc2c1 | 67% | 82.5% (inactive) | 67% (inactive) | 67.9% (inactive) | 36.1% (active) | -1.67% (inactive) | 37.8% | 36.1% | -2.53% (inactive) | -10% (inactive)
CCC(C)NC(=O)CCNS(=O)(=O)c1ccc(Br)cc1 (stereo not given) | 95.5% | 73% (inactive) | 95.5% (inactive) | 99.2% (inactive) | 98.5% (inactive) | 2.66% (inactive) | 95.8% | 98.5% | -4.74% (inactive) | -1.67% (inactive)
Cc1nc(SC2C=CS(=O)(=O)C2)n[nH]1 (stereo not given) | 104% | 88% (inactive) | 104% (inactive) | 99.7% (inactive) | 86.3% (inactive) | -13.9% (inactive) | 100% | 86.3% | -7.07% (inactive) | 3.11% (inactive)
COc1ccc(C2NC(c3ccc(OC)c(OC)c3OC)C(C)C(=O)C2C)c(OC)c1OC (stereo not given) | 99.5% | 88.5% (inactive) | 99.5% (inactive) | 99.7% (inactive) | 92.4% (inactive) | 7.84% (inactive) | 84.5% | 92.4% | -3.42% (inactive) | -2.22% (inactive)
Cc1[nH]n(C(N)=S)c(=O)c1C(c1ccccc1)C(C#N)C#N (stereo not given) | 96.5% | 152% (inactive) | 96.5% (inactive) | 70.8% (inactive) | 91.6% (inactive) | -0.72% (inactive) | 92.4% | 91.6% | 3.46% (inactive) | 20.2% (inactive)
COc1ccc(Cc2nc(-c3ccc(Br)cc3)no2)cc1 | 72.5% | 106% (inactive) | 72.5% (inactive) | 92.8% (inactive) | 98.2% (inactive) | -2.99% (inactive) | 101% | 98.2% | -0.13% (inactive) | -12.3% (inactive)
CCOC(=O)C1CCCN(Cc2nc(N)nc(Nc3ccccc3)n2)C1 (stereo not given) | 100% | 87% (inactive) | 100% (inactive) | 92.8% (inactive) | 91.1% (inactive) | 5.62% (inactive) | 85.5% | 91.1% | 1.05% (inactive) | 0.32% (inactive)
CCc1cc2c(=O)c(-c3cscn3)coc2cc1O | 108% | 96% (inactive) | 108% (inactive) | 63.5% (inactive) | 88.8% (inactive) | -13% (inactive) | 102% | 88.8% | -1.32% (inactive) | 2.95% (inactive)
CCn1c(=O)cc(SCC(=O)Nc2ccc3c(c2)OCO3)c2ccccc21 | 97% | 88% (inactive) | 97% (inactive) | 64.1% (inactive) | 87.9% (inactive) | 3.51% (inactive) | 84.4% | 87.9% | -2.5% (inactive) | -10.5% (inactive)
CCC(=O)Nc1cc(C)c(NC(=O)C23CC4CC(CC(C4)C2)C3)cn1 | 106% | 85% (inactive) | 106% (inactive) | 84.9% (inactive) | 107% (inactive) | 8.51% (inactive) | 98% | 107% | -3.65% (inactive) | -2.62% (inactive)

SMILES | viability [1] | Her2 level [2] | viability [3] | viability [4] | viability [5] | differential viability (reversal) ([6]; H69AR cells + 2 uM doxorubicin) | viability [6, 9] | viability [6, 10] | inhibition [7] | inhibition [8]
Cc1cc(N2CCN(C)CC2)nc(N2CCOCC2)n1 | 105% | 89.5% (inactive) | 105% (inactive) | 97.7% (inactive) | 92.2% (inactive) | 4.88% (inactive) | 87.4% | 92.2% | -3.82% (inactive) | -8.17% (inactive)
Cc1onc(-c2ccccc2)c1C(=O)N1CCN(C(=O)c2ccco2)CC1 | 98% | 98.5% (inactive) | 98% (inactive) | 101% (inactive) | 88.4% (inactive) | -2.1% (inactive) | 90.5% | 88.4% | -6.67% (inactive) | 5.32% (inactive)
Cc1cc2ccccc2n1CCNC(=O)c1ccc(S(=O)(=O)N2CCOCC2)cc1 | 95.5% | 90% (inactive) | 95.5% (inactive) | 85% (inactive) | 93% (inactive) | -4.87% (inactive) | 97.8% | 93% | -7.57% (inactive) | 1.75% (inactive)
O=C(Cn1cnc2c(nnn2-c2ccc(F)cc2)c1=O)NCc1ccco1 | 97% | 74% (inactive) | 97% (inactive) | 97.1% (inactive) | 84.8% (inactive) | -0.975% (inactive) | 85.7% | 84.8% | -0.39% (inactive) | -2.73% (inactive)
CCOC(=O)c1ccc(Oc2nc(NC)nc(OC)n2)cc1 | 100% | 108% (inactive) | 100% (inactive) | 103% (inactive) | 104% (inactive) | 5.53% (inactive) | 98.8% | 104% | -1.35% (inactive) | -6.67% (inactive)
Clc1ccc(-c2nnc3sc(-c4ccc(Br)o4)nn23)cc1 | 128% | 94.5% (inactive) | 128% (inactive) | 86% (inactive) | 104% (inactive) | 10.5% (inactive) | 93.5% | 104% | -5.07% (inactive) | 5.87% (inactive)
N#CC1=C(N)N(c2ccccc2)C(c2ccco2)C1(C#N)C#N (stereo not given) | 95.5% | 99.5% (inactive) | 95.5% (inactive) | 102% (inactive) | 85.5% (inactive) | -0.88% (inactive) | 86.4% | 85.5% | -6.53% (inactive) | -2.54% (inactive)
CC1CN(CC(O)COc2ccc(C(C)C)cc2)CC(C)O1 (stereo not given) | 93% | 94.5% (inactive) | 93% (inactive) | 94.9% (inactive) | 76.2% (inactive) | 3.78% (inactive) | 72.4% | 76.2% | 18.6% (inactive) | 6% (inactive)
CCCCn1c(CN(C)Cc2ccccc2)nc2c1c(=O)n(C)c(=O)n2C | 83% | 101% (inactive) | 83% (inactive) | 71.1% (inactive) | 71.6% (inactive) | -7.99% (inactive) | 79.6% | 71.6% | -3.24% (inactive) | -0.63% (inactive)
O=C(Cn1c(C(=O)NCC2CCCO2)cc2sccc21)c1ccccc1 (stereo not given) | 94.5% | 100% (inactive) | 94.5% (inactive) | 101% (inactive) | 90.3% (inactive) | 7.12% (inactive) | 83.2% | 90.3% | -1.56% (inactive) | -5.56% (inactive)
CC1CCc2cc(F)cc3c(O)c(C(=O)Nc4cnccn4)c(=O)n1c23 (stereo not given) | 97.5% | 82.5% (inactive) | 97.5% (inactive) | 99.9% (inactive) | 92.8% (inactive) | -1.42% (inactive) | 94.2% | 92.8% | -0.92% (inactive) | 4.52% (inactive)
CCOC(=O)N1CCC(NC(=O)CCC(=O)N2CC(C)Oc3ccc(Cl)cc32)CC1 (stereo not given) | 104% | 96% (inactive) | 104% (inactive) | 94.6% (inactive) | 92.5% (inactive) | 6.71% (inactive) | 85.8% | 92.5% | -5.53% (inactive) | -9.33% (inactive)
CCn1c(C(Cc2ccccc2)NC(=O)COC)nc2ccccc21 (stereo not given) | 102% | 92% (inactive) | 102% (inactive) | 102% (inactive) | 87.4% (inactive) | 8.84% (inactive) | 78.6% | 87.4% | -6.13% (inactive) | 4% (inactive)
CCOC(=O)CC(NS(=O)(=O)c1ccc(NC(C)=O)cc1)c1ccc(OCC)cc1 (stereo not given) | 115% | 100% (inactive) | 115% (inactive) | 110% (inactive) | 90.9% (inactive) | -2.94% (inactive) | 93.9% | 90.9% | -7.63% (inactive) | -4.91% (inactive)
CCOC(=O)C1=C(CSc2nc(C)cc(C)c2C#N)OC(N)=C(C#N)C1c1cccs1 (stereo not given) | 108% | 85.5% (inactive) | 108% (inactive) | 78.5% (inactive) | 83.1% (inactive) | 8.64% (inactive) | 74.5% | 83.1% | -5.33% (inactive) | 0.16% (inactive)
